# Source: ChEMBL document CHEMBL1128448, “Synthesis and antifungal activity of new azole derivatives containing an N-acylmorpholine ring” (1995)
# Assays:
# Kluyveromyces marxianus [1] = assay: Evaluation of In vitro antifungal activity against yeasts by broth macro dilution method; assay type: functional
# Procedure, shortened: (§1)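 Yeast MIC and MFC by broth macrodilution per NCCLS M27-P in RPMI-1640 buffered with 0.165 M MOPS. Fluconazole in sterile water, other drugs in DMSO. C. parapsilosis ATCC 22019 is the reference strain in each run. MIC is the lowest concentration with turbidity ≤ the 80% inhibition standard. For MFC, 0.04 mL from clear tubes is plated on Sabouraud agar; MFC is the lowest concentration giving ≤1 colony.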
# Candida parapsilosis [2] = assay: Evaluation of In vitro antifungal activity against Candida parapsilosis ATCC 141095 by broth macro dilution method; assay type: functional; settings: Lodderomyces parapsilosis; procedure, shortened: as §1
# Pichia kudriavzevii [3] = assay: Evaluation of In vitro antifungal activity against Candida krusei C64 by broth macro dilution method; assay type: functional; procedure, shortened: as §1
# Candida parapsilosis [4] = assay: Evaluation of In vitro antifungal activity against Candida parapsilosis ATCC 22019 by broth macro dilution method; assay type: functional; settings: Lodderomyces parapsilosis; procedure, shortened: as §1
# Nannizzia gypsea = assay: In vitro evaluation of minimum inhibitory concentration against Microsporum gypseum 22; assay type: functional; settings: Nannizzia gypsea; read-out: MIC
# Procedure, shortened: (§2)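 Stocks are 800 μg/mL in 50% ethanol. Each plate gets 10 μL of inoculum at 10^5 cfu/mL. Incubation at 25 °C, 48 h for yeasts and 120 h for dermatophytes and molds. Organisms are ATCC strains or clinical isolates.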
# Candida parapsilosis [5] = assay: In vitro evaluation of minimum inhibitory concentration against Candida parapsilosis 61; assay type: functional; settings: Lodderomyces parapsilosis; read-out: MIC; procedure, shortened: as §2
# Rhodotorula mucilaginosa = assay: In vitro evaluation of minimum inhibitory concentration against Rhodotorula rubra 16; assay type: functional; settings: Rhodotorula mucilaginosa; read-out: MIC; procedure, shortened: as §2
# Candida tropicalis [6] = assay: In vitro evaluation of minimum inhibitory concentration against Candida tropicalis 2.11; assay type: functional; settings: Candida tropicalis; read-out: MIC; procedure, shortened: as §2
# Pichia kudriavzevii [7] = assay: Evaluation of In vitro antifungal activity against Candida krusei 70 by broth macro dilution method; assay type: functional; procedure, shortened: as §1
# Trichophyton benhamiae = assay: In vitro evaluation of minimum inhibitory concentration against Trichophyton mentagrophytes 23; assay type: functional, Arthroderma benhamiae; settings: Trichophyton benhamiae; read-out: MIC; procedure, shortened: as §2
# Kluyveromyces marxianus [8] = assay: Evaluation of In vitro antifungal activity against Candida pseudotropicalis ATCC 28838 by broth macro dilution method; assay type: functional; procedure, shortened: as §1
# Candida tropicalis [9] = assay: Evaluation of In vitro antifungal activity against Candida tropicalis 2.11 by broth macro dilution method; assay type: functional; procedure, shortened: as §1
# Cryptococcus neoformans [10] = assay: Evaluation of In vitro antifungal activity against Cryptococcus neoformans 87 by broth macro dilution method; assay type: functional; procedure, shortened: as §1
# Candida parapsilosis [11] = assay: Evaluation of In vitro antifungal activity against Candida parapsilosis C74 by broth macro dilution method; assay type: functional; settings: Lodderomyces parapsilosis; procedure, shortened: as §1
# Nakaseomyces glabratus [12] = assay: In vitro evaluation of minimum inhibitory concentration against Torulopsis glabrata 78; assay type: functional; settings: Nakaseomyces glabratus; read-out: MIC; procedure, shortened: as §2
# Candida albicans [13] = assay: Evaluation of […] antifungal activity against Candida albicans 60 by broth macro dilution method; assay type: functional; procedure, shortened: as §1
# Candida albicans [14] = assay: Evaluation of In vitro antifungal activity against Candida albicans C52 by broth macro dilution method; assay type: functional; procedure, shortened: as §1
# Candida albicans [15] = assay: Evaluation of In vitro antifungal activity against Candida albicans ATCC 10231 by broth macro dilution method; assay type: functional; procedure, shortened: as §1
# Candida tropicalis [16] = assay: Evaluation of In vitro antifungal activity against Candida tropicalis 50 by broth macro dilution method; assay type: functional; procedure, shortened: as §1
# Candida parapsilosis [17] = assay: Evaluation of In vitro antifungal activity against Candida parapsilosis C292 by broth macro dilution method; assay type: functional; settings: Lodderomyces parapsilosis; procedure, shortened: as §1
# Candida albicans [18] = assay: Evaluation of In vitro antifungal activity against Candida albicans 76 by broth macro dilution method; assay type: functional; procedure, shortened: as §1
# Candida albicans [19] = assay: […] Evaluation of minimum inhibitory concentration against Candida albicans 60; assay type: functional; procedure, shortened: as §2
# Aspergillus niger = assay: In vitro evaluation of minimum inhibitory concentration against Aspergillus niger 18; assay type: functional; settings: Aspergillus niger; read-out: MIC; procedure, shortened: as §2
# Nakaseomyces glabratus [20] = assay: Evaluation of In vitro antifungal activity against Torulopsis glabrata 78 by broth macro dilution method; assay type: functional; procedure, shortened: as §1
# Candida albicans [21] = assay: Evaluation of In vitro antifungal activity against Candida albicans 60 by broth macro dilution method
# Candida albicans [22] = assay: In vitro evaluation of minimum inhibitory concentration against Candida albicans 76; assay type: functional; settings: Candida albicans; read-out: MIC; procedure, shortened: as §2
# Candida albicans [23] = assay: Evaluation of In vitro antifungal activity against Candida albicans 31 by broth macro dilution method; assay type: functional; procedure, shortened: as §1
# Aspergillus flavus = assay: In vitro evaluation of minimum inhibitory concentration against Aspergillus flavus 19; assay type: functional; settings: Aspergillus flavus; read-out: MIC; procedure, shortened: as §2
# Microsporum canis = assay: In vitro evaluation of minimum inhibitory concentration against Microsporum canis 47; assay type: functional; settings: Microsporum canis; read-out: MIC; procedure, shortened: as §2
# Candida parapsilosis [24] = assay: Evaluation of In vitro antifungal activity against Candida parapsilosis 2.07 by broth macro dilution method; assay type: functional; settings: Lodderomyces parapsilosis; procedure, shortened: as §1
# Pichia kudriavzevii [25] = assay: In vitro evaluation of minimum inhibitory concentration against Candida krusei 70; assay type: functional; settings: Pichia kudriavzevii; read-out: MIC; procedure, shortened: as §2
# Candida albicans [26] = assay: Evaluation of In vitro antifungal activity against Candida albicans C56 by broth macro dilution method; assay type: functional; procedure, shortened: as §1
# Cryptococcus neoformans [27] = assay: Evaluation of In vitro antifungal activity against Cryptococcus neoformans 74 by broth macro dilution method; assay type: functional; procedure, shortened: as §1
# [28] = test system: Meyerozyma guilliermondii; assay: In vitro evaluation of minimum inhibitory concentration against Candida guilliermondii 26; assay type: functional; settings: Meyerozyma guilliermondii; read-out: MIC; procedure, shortened: as §2
# Candida albicans [29] = assay: Evaluation of In vitro antifungal activity against Candida albicans 2.01 by broth macro dilution method; assay type: functional; procedure, shortened: as §1
# Kluyveromyces marxianus [30] = assay: In vitro evaluation of minimum inhibitory concentration against Candida pseudotropicalis 13; assay type: functional; settings: Kluyveromyces marxianus; read-out: MIC; procedure, shortened: as §2
# Candida albicans [31] = assay: Evaluation of In vitro antifungal activity against Candida albicans 406 by broth macro dilution method; assay type: functional; procedure, shortened: as §1
# [32] = test system: Meyerozyma guilliermondii; assay: Evaluation of In vitro antifungal activity against Candida guilliermondii 26 by broth macro dilution method; assay type: functional; procedure, shortened: as §1
# Trichophyton rubrum = assay: In vitro evaluation of minimum inhibitory concentration against Trichophyton rubrum 90; assay type: functional; settings: Trichophyton rubrum; read-out: MIC; procedure, shortened: as §2
# Aspergillus fumigatus = assay: In vitro evaluation of minimum inhibitory concentration against Aspergillus fumigatus 33; assay type: functional; settings: Aspergillus fumigatus; read-out: MIC; procedure, shortened: as §2
# Candida albicans [33] = assay: […] Evaluation of minimum inhibitory concentration against Candida albicans 406; assay type: functional; procedure, shortened: as §2
smiles,measurement,setting,value
CC(=O)N1CCN(c2ccc(OC[C@H]3CO[C@](Cn4ccnc4)(c4ccc(Cl)cc4Cl)O3)cc2)CC1 [KETOCONAZOLE],MIC,Kluyveromyces marxianus [1],0.063 µg/mL
same,MFC,Candida parapsilosis [2],16 µg/mL
same,MIC,Candida parapsilosis [2],0.5 µg/mL
same,MFC,Pichia kudriavzevii [3],8 µg/mL
same,MIC,Pichia kudriavzevii [3],2 µg/mL
same,MFC,Candida parapsilosis [4],4 µg/mL
same,MIC,Candida parapsilosis [4],0.063 µg/mL
same,MIC,Nannizzia gypsea,0.63 µg/mL
same,MIC,Candida parapsilosis [5],0.07 µg/mL
same,MIC,Rhodotorula mucilaginosa,0.07 µg/mL
same,MIC,Candida tropicalis [6],2.5 µg/mL
same,MFC,Pichia kudriavzevii [7],4 µg/mL
same,MIC,Pichia kudriavzevii [7],2 µg/mL
same,MIC,Trichophyton benhamiae,5 µg/mL
same,MFC,Kluyveromyces marxianus [8],> 16 µg/mL
same,MFC,Candida tropicalis [9],8 µg/mL
same,MIC,Candida tropicalis [9],0.25 µg/mL
same,MFC,Cryptococcus neoformans [10],16 µg/mL
same,MIC,Cryptococcus neoformans [10],2 µg/mL
same,MFC,Candida parapsilosis [11],0.25 µg/mL
same,MIC,Candida parapsilosis [11],0.063 µg/mL
same,MIC,Nakaseomyces glabratus [12],1.25 µg/mL
same,MIC,Candida albicans [13],< 0.031 µg/mL
same,MFC,Candida albicans [14],> 16 µg/mL
same,MIC,Candida albicans [14],< 0.031 µg/mL
same,MFC,Candida albicans [15],> 16 µg/mL
same,MIC,Candida albicans [15],0.063 µg/mL
same,MFC,Candida tropicalis [16],> 16 µg/mL
same,MIC,Candida tropicalis [16],2 µg/mL
same,MFC,Candida parapsilosis [17],16 µg/mL
same,MIC,Candida parapsilosis [17],0.125 µg/mL
same,MFC,Candida albicans [18],> 16 µg/mL
same,MIC,Candida albicans [18],< 0.031 µg/mL
same,MIC,Candida albicans [19],< 0.03 µg/mL
same,MIC,Aspergillus niger,40 µg/mL
same,MFC,Nakaseomyces glabratus [20],> 16 µg/mL
same,MIC,Nakaseomyces glabratus [20],8 µg/mL
same,MFC,Candida albicans [21],> 16 µg/mL
same,MIC,Candida albicans [22],0.15 µg/mL
same,MFC,Candida albicans [23],> 16 µg/mL
same,MIC,Candida albicans [23],< 0.031 µg/mL
same,MIC,Aspergillus flavus,2.5 µg/mL
same,MIC,Microsporum canis,2.5 µg/mL
same,MFC,Candida parapsilosis [24],> 16 µg/mL
same,MIC,Candida parapsilosis [24],0.063 µg/mL
same,MIC,Pichia kudriavzevii [25],1.25 µg/mL
same,MFC,Candida albicans [26],> 16 µg/mL
same,MIC,Candida albicans [26],< 0.031 µg/mL
same,MFC,Cryptococcus neoformans [27],1 µg/mL
same,MIC,Cryptococcus neoformans [27],< 0.031 µg/mL
same,MIC,[28],< 0.03 µg/mL
same,MFC,Candida albicans [29],> 16 µg/mL
same,MIC,Candida albicans [29],0.063 µg/mL
same,MIC,Kluyveromyces marxianus [30],10 µg/mL
same,MFC,Candida albicans [31],> 16 µg/mL
same,MIC,Candida albicans [31],0.063 µg/mL
same,MFC,[32],4 µg/mL
same,MIC,[32],0.125 µg/mL
same,MIC,Trichophyton rubrum,1.25 µg/mL
same,MIC,Aspergillus fumigatus,5 µg/mL
same,MIC,Candida albicans [33],< 0.03 µg/mL
